ChEMBL document CHEMBL3751694, “1-Piperazinylphthalazines as potential VEGFR-2 inhibitors and anticancer agents: Synthesis and in vitro biological evaluation” (Eur J Med Chem, 2016)

Legend:
Assay type in all cases: functional
[1] = test system: A549; assay: Growth inhibition of human A549 cells at 10 uM after 48 hrs by SRB method; details: A549, 48 h, read-out: GI
Summary of the method: (§1)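 NCI 56-line primary screen at a single 10^-5 M concentration. Cells grown in RPMI 1640 with 5% FBS and 2 mM L-glutamine, plated at 5000–40,000 cells/well, then preincubated for 24 h. Exposure was 48 h at 37 °C and 5% CO2. Adherent cells were fixed with cold TCA at 10% final, suspension cells at 16%. Staining used 0.4% SRB, read at 515 nm. Results are % growth inhibition relative to control.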

[2] = test system: MCF7; assay: Growth inhibition of human MCF7 cells at 10 uM after 48 hrs by SRB method; details: MCF7, 48 h, read-out: GI; summary of the method: as §1
[3] = Growth inhibition of human TK10 cells at 10 uM after 48 hrs by SRB method; details: TK-10, 48 h, read-out: GI
Summary of the method: (§2)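 NCI 56-line screen, single-dose primary assay at 10^-5 M. Cells grown in RPMI 1640 with 5% FBS and 2 mM L-glutamine, plated at 5000–40,000 cells/well and held 24 h at 37 °C, 5% CO2 before drug addition. Compound was given from DMSO stock, exposure 48 h, then TCA fixation and SRB staining with absorbance at 515 nm. % growth is taken relative to time-zero and untreated controls.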

[4] = Growth inhibition of human Caki1 cells at 10 uM after 48 hrs by SRB method; details: CAKI-1, 48 h, read-out: GI; summary of the method: as §1
[5] = test system: NCI-H226; assay: Growth inhibition of human NCI-H226 cells at 10 uM after 48 hrs by SRB method; details: NCI-H226, 48 h, read-out: GI; summary of the method: as §1
[6] = test system: SN12C; assay: Growth inhibition of human SN12C cells at 10 uM after 48 hrs by SRB method; details: read-out: GI; summary of the method: as §1
[7] = test system: NCI/ADR-RES; assay: Growth inhibition of human NCI/ADR-RES cells at 10 uM after 48 hrs by SRB method; details: read-out: GI; summary of the method: as §1
[8] = Growth inhibition of human SF295 cells at 10 uM after 48 hrs by SRB method; details: SF-295, 48 h, read-out: GI; summary of the method: as §1
[9] = Growth inhibition of human MOLT4 cells at 10 uM after 48 hrs by SRB method; details: MOLT-4, 48 h, read-out: GI; summary of the method: as §1
[10] = Growth inhibition of human OVCAR8 cells at 10 uM after 48 hrs by SRB method; details: OVCAR-8, 48 h, read-out: GI; summary of the method: as §1
[11] = test system: CCRF-CEM; assay: Growth inhibition of human CCRF-CEM cells at 10 uM after 48 hrs by SRB method; details: read-out: GI; summary of the method: as §1
[12] = test system: MDA-MB-435; assay: Growth inhibition of human MDA-MB-435 cells at 10 uM after 48 hrs by SRB method; details: MDA-MB-435, 48 h, read-out: GI; summary of the method: as §1
[13] = Growth inhibition of human HCT116 cells at 10 uM after 48 hrs by SRB method; details: HCT-116, 48 h, read-out: GI; summary of the method: as §1
[14] = Growth inhibition of human COLO205 cells at 10 uM after 48 hrs by SRB method; details: COLO 205, 48 h, read-out: GI; summary of the method: as §1
[15] = test system: SR; assay: Growth inhibition of human SR cells at 10 uM after 48 hrs by SRB method; details: read-out: GI; summary of the method: as §1
[16] = test system: HT-29; assay: Growth inhibition of human HT-29 cells at 10 uM after 48 hrs by SRB method; details: HT-29, 48 h, read-out: GI; summary of the method: as §1
[17] = Growth inhibition of human SF268 cells at 10 uM after 48 hrs by SRB method; details: SF-268, 48 h, read-out: GI; summary of the method: as §1
[18] = Growth inhibition of human HOP92 cells at 10 uM after 48 hrs by SRB method; details: HOP-92, 48 h, read-out: GI; summary of the method: as §1
[19] = Growth inhibition of human OVCAR3 cells at 10 uM after 48 hrs by SRB method; details: OVCAR-3, 48 h, read-out: GI; summary of the method: as §1
[20] = Growth inhibition of human UACC62 cells at 10 uM after 48 hrs by SRB method; details: UACC-62, 48 h, read-out: GI; summary of the method: as §2
[21] = test system: 786-0; assay: Growth inhibition of human 786-0 cells at 10 uM after 48 hrs by SRB method; details: 786-0, 48 h, read-out: GI; summary of the method: as §1
[22] = test system: SK-MEL-2; assay: Growth inhibition of human SK-MEL-2 cells at 10 uM after 48 hrs by SRB method; details: SK-MEL-2, 48 h, read-out: GI; summary of the method: as §1
[23] = Growth inhibition of human HL-60(TB) cells at 10 uM after 48 hrs by SRB method; details: HL-60, 48 h, read-out: GI
Summary of the method: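 NCI single-dose primary screen at 10^-5 M, 48 h exposure. Cells grown in RPMI 1640 with 5% FBS and 2 mM L-glutamine. Suspension cells fixed in situ with TCA (final 16%), stained with SRB, absorbance read at 515 nm. Percent growth inhibition calculated against time-zero and untreated control plates.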

[24] = Growth inhibition of human OVCAR4 cells at 10 uM after 48 hrs by SRB method; details: OVCAR-4, 48 h, read-out: GI; summary of the method: as §1
[25] = Growth inhibition of human UO31 cells at 10 uM after 48 hrs by SRB method; details: UO-31, 48 h, read-out: GI; summary of the method: as §2
[26] = test system: SK-MEL-5; assay: Growth inhibition of human SK-MEL-5 cells at 10 uM after 48 hrs by SRB method; details: SK-MEL-5, 48 h, read-out: GI; summary of the method: as §1
[27] = test system: NCI-H522; assay: Growth inhibition of human NCI-H522 cells at 10 uM after 48 hrs by SRB method; details: NCI-H522, 48 h, read-out: GI; summary of the method: as §1
[28] = test system: T47D; assay: Growth inhibition of human T47D cells at 10 uM after 48 hrs by SRB method; details: read-out: GI; summary of the method: as §2
[29] = Growth inhibition of human PC3 cells at 10 uM after 48 hrs by SRB method; details: PC-3, 48 h, read-out: GI; summary of the method: as §1
[30] = Growth inhibition of human UACC257 cells at 10 uM after 48 hrs by SRB method; details: UACC-257, 48 h, read-out: GI; summary of the method: as §2
[31] = test system: A498; assay: Growth inhibition of human A498 cells at 10 uM after 48 hrs by SRB method; details: A498, 48 h, read-out: GI; summary of the method: as §1
[32] = test system: K562; assay: Growth inhibition of human K562 cells at 10 uM after 48 hrs by SRB method; details: K562, 48 h, read-out: GI; summary of the method: as §1
[33] = Growth inhibition of human […] cells at 10 uM after 48 hrs by SRB method; details: read-out: GI; summary of the method: as §1
[34] = test system: MDA-MB-468; assay: Growth inhibition of human MDA-MB-468 cells at 10 uM after 48 hrs by SRB method; details: MDA-MB-468, 48 h, read-out: GI; summary of the method: as §1

Structure (SMILES): O=C(CN1CCN(c2nnc(-c3ccccc3)c3ccccc23)CC1)Nc1nc(-c2ccc(Cl)cc2)cs1
- inhibition of growth at 10 µM [1]: 45%
- inhibition of growth at 10 µM [2]: 44%
- inhibition of growth at 10 µM [3]: 41%
- inhibition of growth at 10 µM [4]: 41%
- inhibition of growth at 10 µM [5]: 31%
- inhibition of growth at 10 µM [6]: 30%
- inhibition of growth at 10 µM [7]: 39%
- inhibition of growth at 10 µM [8]: 38%
- inhibition of growth at 10 µM [9]: 64%
- inhibition of growth at 10 µM [10]: 37%
- inhibition of growth at 10 µM [11]: 38%
- inhibition of growth at 10 µM [12]: 31%
- inhibition of growth at 10 µM [13]: 38%
- inhibition of growth at 10 µM [14]: 32%
- inhibition of growth at 10 µM [15]: 53%
- inhibition of growth at 10 µM [16]: 32%
- inhibition of growth at 10 µM [17]: 32%
- inhibition of growth at 10 µM [18]: 31%
- inhibition of growth at 10 µM [19]: 31%
- inhibition of growth at 10 µM [20]: 36%
- inhibition of growth at 10 µM [21]: 30%
- inhibition of growth at 10 µM [22]: 31%
- inhibition of growth at 10 µM [23]: 45%
- inhibition of growth at 10 µM [24]: 30%
- inhibition of growth at 10 µM [25]: 50%
- inhibition of growth at 10 µM [26]: 56%
- inhibition of growth at 10 µM [27]: 47%
- inhibition of growth at 10 µM [28]: 65%
- inhibition of growth at 10 µM [29]: 56%
- inhibition of growth at 10 µM [30]: 45%
- inhibition of growth at 10 µM [31]: 52%
- inhibition of growth at 10 µM [32]: 60%
- inhibition of growth at 10 µM [33]: 58%
- inhibition of growth at 10 µM [34]: 66%
